# Results taken from ChEMBL document CHEMBL3046951, “Volatile constituents from the leaves of Callicarpa japonica Thunb. and their antibacterial activities” (2004).
# Key:
# Format in all cases: functional
# Listeria monocytogenes [1] = test: Antimicrobial activity against Listeria monocytogenes ATCC 19111 assessed as growth inhibition rate at 1470.8 mg/l after 72 hr by spectrophotometry; conditions: ATCC 19111, 72 h, read-out: GI
# Method in brief: (§1)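 L. monocytogenes was grown at 30 °C in tryptic soy broth, subcultured for 18 h, and exposed to pure volatile compounds (>95% purity). Growth was followed by Bioscreen C optical density every 24 h for 72 h against a 10% Tween 80 control.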
# Vibrio parahaemolyticus [2] = test: Antimicrobial activity against Vibrio parahaemolyticus ATCC 33844 assessed as growth inhibition rate at 1470.8 mg/l after 72 hr by spectrophotometry; conditions: ATCC 33844, 72 h, read-out: GI
# Salmonella typhimurium [3] = test: Antimicrobial activity against Salmonella enterica subsp. enterica serovar Typhimurium ATCC 14028 assessed as growth inhibition rate at 1470.8 mg/l after 72 hr by spectrophotometry; conditions: ATCC 14028, 72 h, read-out: GI
# Method in brief: (§2)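 Salmonella Typhimurium ATCC 14028 grown in nutrient broth at 30 °C, precultured 24 h, then subcultured 1:100 for 18 h before testing. Single volatile compounds (>95% pure) were added. OD was read every 24 h over 72 h in a Bioscreen C, with 10% Tween 80 as the comparison control.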
# Escherichia coli [4] = test: Antimicrobial activity against Escherichia coli O157:H7 ATCC 43894 assessed as growth inhibition rate at 1470.8 mg/l after 72 hr by spectrophotometry; conditions: O157:H7 ATCC 43894, 72 h, read-out: GI
# Staphylococcus aureus [5] = test: Antimicrobial activity against Staphylococcus aureus ATCC 25923 assessed as growth inhibition rate at 1470.8 mg/l after 72 hr by spectrophotometry; conditions: ATCC 25923, 72 h, read-out: GI
# Bacillus cereus [6] = test: Antimicrobial activity against Bacillus cereus ATCC 11778 assessed as growth inhibition rate at 1470.8 mg/l after 72 hr by spectrophotometry; conditions: ATCC 11778, 72 h, read-out: GI
# Method in brief: (§3)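 Pure volatile compounds (purity >95%; one at 90%) were tested against B. cereus ATCC 11778. The strain was grown at 30 °C in nutrient broth for 24 h, then subcultured for 18 h. Optical density was read in a Bioscreen C every 24 h for 72 h, with 10% Tween 80 as the control.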
# Listeria monocytogenes [7] = test: Antimicrobial activity against Listeria monocytogenes ATCC 19111 assessed as growth inhibition rate at 11.64 mg/l after 72 hr by spectrophotometry; conditions: ATCC 19111, 72 h, read-out: GI; method in brief: as §1
# Vibrio parahaemolyticus [8] = test: Antimicrobial activity against Vibrio parahaemolyticus ATCC 33844 assessed as growth inhibition rate at 11.64 mg/l after 72 hr by spectrophotometry; conditions: ATCC 33844, 72 h, read-out: GI
# Salmonella typhimurium [9] = test: Antimicrobial activity against Salmonella enterica subsp. enterica serovar Typhimurium ATCC 14028 assessed as growth inhibition rate at 11.64 mg/l after 72 hr by spectrophotometry; conditions: ATCC 14028, 72 h, read-out: GI; method in brief: as §2
# Escherichia coli [10] = test: Antimicrobial activity against Escherichia coli O157:H7 ATCC 43894 assessed as growth inhibition rate at 11.64 mg/l after 72 hr by spectrophotometry; conditions: O157:H7 ATCC 43894, 72 h, read-out: GI
# Staphylococcus aureus [11] = test: Antimicrobial activity against Staphylococcus aureus ATCC 25923 assessed as growth inhibition rate at 11.64 mg/l after 72 hr by spectrophotometry; conditions: ATCC 25923, 72 h, read-out: GI
# Bacillus cereus [12] = test: Antimicrobial activity against Bacillus cereus ATCC 11778 assessed as growth inhibition rate at 11.64 mg/l after 72 hr by spectrophotometry; conditions: ATCC 11778, 72 h, read-out: GI; method in brief: as §3
Compound,inhibition of growth at 1470.8 µg/mL (Listeria monocytogenes [1]),inhibition of growth at 1470.8 µg/mL (Vibrio parahaemolyticus [2]),inhibition of growth at 1470.8 µg/mL (Salmonella typhimurium [3]),inhibition of growth at 1470.8 µg/mL (Escherichia coli [4]),inhibition of growth at 1470.8 µg/mL (Staphylococcus aureus [5]),inhibition of growth at 1470.8 µg/mL (Bacillus cereus [6]),inhibition of growth at 11.64 µg/mL (Listeria monocytogenes [7]),inhibition of growth at 11.64 µg/mL (Vibrio parahaemolyticus [8]),inhibition of growth at 11.64 µg/mL (Salmonella typhimurium [9]),inhibition of growth at 11.64 µg/mL (Escherichia coli [10]),inhibition of growth at 11.64 µg/mL (Staphylococcus aureus [11]),inhibition of growth at 11.64 µg/mL (Bacillus cereus [12])
C=C1CC/C=C(/C)CC[C@@H]2[C@@H]1CC2(C)C [CARYOPHYLLENE],7.2%,26.5%,10.2%,12.8%,54.7%,32.1%,–,–,–,–,–,–
CC1=C[C@@H]2C(=C(C)CC[C@H]2C(C)C)CC1,–,–,–,–,–,–,15.7%,32.5%,4.3%,9.5%,26.3%,20.3%
